Source: ChEMBL document CHEMBL1914421, “Aminomethyltetrazoles as potential inhibitors of the γ-aminobutyric acid transporters mGAT1-mGAT4: synthesis and biological evaluation” (Bioorg Med Chem, 2011)

Experiments:
HEK293 = test: Residual mouse GAT4-mediated [3H]GABA uptake expressed in human HEK cells at 100 uM
[1] = tested on: betaine/GABA transporter BGT-1 (Slc6a12, Mus musculus); test: Residual mouse GAT2-mediated [3H]GABA uptake expressed in human HEK cells at 100 uM; conditions: HEK293
[2] = target: Sodium- and chloride-dependent GABA transporter 1 (Mus musculus) (UniProt P31648); test: Residual mouse GAT1-mediated [3H]GABA uptake expressed in human HEK cells at 100 uM; conditions: HEK293
[3] = tested on: GABA transporter Slc6a13 (Mus musculus); test: Residual mouse GAT3-mediated [3H]GABA uptake expressed in human HEK cells at 100 uM; conditions: HEK293
[4] = target: T1, GABA transporter 4 (Mus musculus) (UniProt P31650); test: Residual mouse GAT4-mediated [3H]GABA uptake expressed in human HEK cells at 1 mM; conditions: HEK293
T1 sequence (whole entry): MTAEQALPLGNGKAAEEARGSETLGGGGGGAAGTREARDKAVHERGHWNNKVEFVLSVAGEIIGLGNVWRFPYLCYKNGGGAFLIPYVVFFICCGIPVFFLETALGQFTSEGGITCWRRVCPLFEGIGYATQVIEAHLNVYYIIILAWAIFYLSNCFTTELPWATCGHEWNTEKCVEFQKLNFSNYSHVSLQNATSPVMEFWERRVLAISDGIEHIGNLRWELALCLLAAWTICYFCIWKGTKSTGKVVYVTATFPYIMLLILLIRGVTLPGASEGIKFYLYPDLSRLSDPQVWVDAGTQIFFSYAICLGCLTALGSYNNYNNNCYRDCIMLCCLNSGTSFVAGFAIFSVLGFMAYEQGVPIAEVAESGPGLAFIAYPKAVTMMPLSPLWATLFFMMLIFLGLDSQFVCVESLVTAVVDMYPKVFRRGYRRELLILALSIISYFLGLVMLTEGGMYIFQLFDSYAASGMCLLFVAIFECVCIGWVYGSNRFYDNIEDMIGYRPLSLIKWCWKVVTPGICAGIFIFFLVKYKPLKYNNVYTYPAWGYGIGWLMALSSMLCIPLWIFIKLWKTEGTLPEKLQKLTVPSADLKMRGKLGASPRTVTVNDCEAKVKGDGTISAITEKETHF

[5] = target: Sodium- and chloride-dependent GABA transporter 1 (Mus musculus) (UniProt P31648); test: Residual mouse GAT1-mediated [3H]GABA uptake expressed in human HEK cells at 1 mM; conditions: HEK293
[6] = tested on: GABA transporter Slc6a13 (Mus musculus); test: Residual mouse GAT3-mediated [3H]GABA uptake expressed in human HEK cells at 1 mM; conditions: HEK293
[7] = tested on: betaine/GABA transporter BGT-1 (Slc6a12, Mus musculus); test: Residual mouse GAT2-mediated [3H]GABA uptake expressed in human HEK cells at 1 mM; conditions: HEK293
[8] = Inhibition of mouse GAT4-mediated [3H]GABA uptake expressed in human HEK cells; format: cell-based; conditions: HEK293
Summary of the method: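 Specific [3H]GABA uptake was measured at the murine transporter subtype, and results are given as pIC50 ± SEM from three independent experiments, each run in triplicate.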

[9] = Inhibition of GAT mediated [3H]GABA uptake in rat brain synaptosomes; format: subcellular
Mus musculus [10] = organism: Mus musculus; test: Selectivity ratio of IC50 for mouse GAT3 to IC50 for mouse GAT4
Mus musculus [11] = organism: Mus musculus; test: Selectivity ratio of IC50 for mouse GAT3 to IC50 for mouse GAT1
[12] = target: T2, Sodium- and chloride-dependent GABA transporter 1 (Mus musculus, UniProt P31648); test: Inhibition of mouse GAT1-mediated [3H]GABA uptake expressed in human HEK cells; format: cell-based, HEK293
Summary of the method: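 Specific [3H]GABA uptake measured at murine GAT1. Inhibition reported as pIC50 ± SEM from three independent experiments, each run in triplicate. Where stated, some values are the mean of two independent experiments, or one experiment in triplicate.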

[13] = target: T2, Sodium- and chloride-dependent GABA transporter 1; test: Inhibition of mouse GAT1-mediated [3H]GABA uptake expressed in BHK cells; format: cell-based
GABA transporter 4 = target: T3, GABA transporter 4 (Mus musculus, UniProt P31650); test: Inhibition of mouse GAT4-mediated [3H]GABA uptake expressed in BHK cells; format: cell-based
T3 sequence (P31650 whole entry): T1 sequence (whole entry)

SMILES | residual activity [1] | residual activity [2] | residual activity [3] | IC50 [8] | level, % of control (HEK293) | further results
C(CCNCc1nnn[nH]1)=C(c1ccccc1)c1ccccc1 | 76.9% | 86.1% | 73.8% |  | 101% | 
CC(C)(C)CC(C)(C)n1nnnc1CNCCN |  |  |  |  |  | residual activity [4]: 92.5%; residual activity [5]: 133%; residual activity [6]: 71.1%; residual activity [7]: 142%
CCCCNCc1nnnn1C(C)(C)CC(C)(C)C | 60.3% | 83.3% | 49% | 49 µM |  | 
NCc1nnn[nH]1 |  |  |  |  |  | residual activity [4]: 78.9%; residual activity [5]: 85.1%; residual activity [6]: 66.5%; residual activity [7]: 59.4%
CC(C)(C)CC(C)(C)n1nnnc1CNCCCn1c2ccccc2c2ccccc21 | 72.6% | 75.1% | 68.8% |  | 59.7% | 
C1CN(Cc2nnn[nH]2)CCO1 |  |  |  |  |  | residual activity [4]: 90.8%; residual activity [5]: 90.6%; residual activity [6]: 87.8%; residual activity [7]: 88%
c1ccc(C(CCNCc2nnn[nH]2)c2ccccc2)cc1 | 53.2% | 100% | 72.6% |  | 80.5% | 
NCCc1nnn[nH]1 |  |  |  |  |  | IC50 [9]: < 100 µM
CC(C)(C)CC(C)(C)n1nnnc1CNCC(c1ccccc1)c1ccccc1 | 63.5% | 83.3% | 53.8% | 67.6 µM |  | 
NCC(=O)O |  |  |  |  |  | residual activity [4]: 69.7%; residual activity [5]: 83.1%
CC(C)(C)CC(C)(C)n1nnnc1CNCC=C(c1ccccc1)c1ccccc1 |  | 65.7% |  | 26.3 µM |  | 
COc1ccccc1C1(O)CCN(CCCn2c3ccccc3c3ccccc32)CC1 |  |  |  | 16.6 µM |  | IC50 [12]: 10.2 µM; IC50 [13]: 19.1 µM; IC50 (GABA transporter 4): 15.1 µM
NCCNCc1nnn[nH]1 |  |  |  |  |  | residual activity [4]: 60.7%; residual activity [5]: 81.7%; residual activity [6]: 86.3%; residual activity [7]: 80%
c1ccc(C(NCc2nnnn2C2CCCCC2)c2ccccc2)cc1 |  | 54.8% |  | 28.8 µM |  | 
C1=C(c2nnn[nH]2)CCNC1 |  |  |  |  |  | IC50 [9]: < 100 µM
NCCCc1nnn[nH]1 |  |  |  |  |  | IC50 [9]: < 100 µM
C1CNCC(c2nnn[nH]2)C1 (stereo not given) |  |  |  |  |  | IC50 [9]: < 100 µM
c1ccc(C(NCc2nnn[nH]2)c2ccccc2)cc1 | 94.2% | 69.7% | 94.2% |  | 85.4% | 
C1CC(c2nnn[nH]2)CCN1 |  |  |  |  |  | IC50 [9]: < 100 µM
C1CN(Cc2nnn[nH]2)CCN1 |  |  |  |  |  | residual activity [4]: 101%; residual activity [5]: 90%; residual activity [6]: 102%; residual activity [7]: 75.4%

The next lines start with results.

residual activity [1] | residual activity [2] | residual activity [3] | IC50 [8] | SMILES | level, % of control (HEK293) | further results
82% | 80.5% | 46.2% |  | C(CNCc1nnn[nH]1)=C(c1ccccc1)c1ccccc1 | 79.6% | 
 | 54.6% |  | 34.7 µM | c1ccc(C(CCNCc2nnnn2C2CCCCC2)c2ccccc2)cc1 |  | 
81.6% | 86.3% | 83.6% |  | c1ccc2c(c1)c1ccccc1n2CCCNCc1nnn[nH]1 | 78.7% | 
 | 62.9% |  | 51.3 µM | C(CNCc1nnnn1C1CCCCC1)=C(c1ccccc1)c1ccccc1 |  | 
 | 57.3% |  | 41.7 µM | C(CNCc1nnnn1Cc1ccccc1)=C(c1ccccc1)c1ccccc1 |  | 
 | 63.8% |  | 29.5 µM | CC(C)(C)CC(C)(C)n1nnnc1CNCCCC(c1ccccc1)c1ccccc1 |  | 
61.6% | 73.9% | 51.7% | 63.1 µM | c1ccc(Cn2nnnc2CNCCC(c2ccccc2)c2ccccc2)cc1 |  | 
65.3% | 105% | 74% |  | CCCCNCc1nnn[nH]1 | 71.5% | 
84.5% | 81.1% |  |  | c1ccc(Cn2nnnc2CNC(c2ccccc2)c2ccccc2)cc1 | 57.2% | 
67.1% | 72.4% |  |  | c1ccc(Cn2nnnc2CNCC(c2ccccc2)c2ccccc2)cc1 | 52.3% | 
84.1% | 69.4% | 53.5% |  | C(CCNCc1nnnn1Cc1ccccc1)=C(c1ccccc1)c1ccccc1 | 53.1% | 
77.1% | 70.7% |  | 29.5 µM | CC(C)(C)CC(C)(C)n1nnnc1CNCCC(c1ccccc1)c1ccccc1 |  | Ratio IC50 (Mus musculus [10]): 4; Ratio IC50 (Mus musculus [11]): 12
 | 70.6% |  |  | c1ccc(C(CCCNCc2nnnn2C2CCCCC2)c2ccccc2)cc1 | 43.2% | 
81.4% | 85.6% |  |  | CC(C)(C)CC(C)(C)n1nnnc1CNC(c1ccccc1)c1ccccc1 | 56.9% | 
85.8% | 48.2% | 63.5% |  | c1ccc(C(CNCc2nnn[nH]2)c2ccccc2)cc1 | 71.2% | 
69.5% | 64.5% |  |  | C(CCNCc1nnnn1C1CCCCC1)=C(c1ccccc1)c1ccccc1 | 58.2% | 
99% | 73.4% | 63.3% |  | CC(C)(C)CC(C)(C)n1nnnc1CN1CCOCC1 | 90.5% | 
54.9% | 75.4% |  | 18.2 µM | CC(C)(C)CC(C)(C)n1nnnc1CNCCC=C(c1ccccc1)c1ccccc1 |  | 
106% | 90.2% | 81.4% |  | CC(C)(C)CC(C)(C)n1nnnc1CN1CCNCC1 | 78.4% | 
89.3% | 82% | 75.1% |  | c1ccc(C(CCCNCc2nnn[nH]2)c2ccccc2)cc1 | 87.4% | 
 | 68.1% |  |  | c1ccc(Cn2nnnc2CNCCCC(c2ccccc2)c2ccccc2)cc1 | 49.6% | 
75.9% | 59.1% |  | 44.7 µM | c1ccc(C(CNCc2nnnn2C2CCCCC2)c2ccccc2)cc1 |  | 
